Measurements collected from several papers.
Lines come from different studies, so protocols differ.
Target: Serine/threonine-protein kinase pim-2 (PIM2, Homo sapiens, UniProt Q9P1W9)

The remaining binding of C[C@H]1CCN(c2nccc(-c3cnn4ncccc34)n2)C1 is reported as 81% (binding; 1 µM).
For CNC(=O)[C@@H]1CC[C@@H](n2c(-c3ccc4cnccc4c3)nc3ccc(C(=O)NCc4cccc(C(N)=O)c4)cc32)C1, the remaining binding was 93% (binding; competition with immobilised ligand; 1 µM).
Nc1ncc2c(n1)-c1c([nH]c3ccc(C#CC4CC4)cc13)CCCC2 has a remaining binding of 95% (binding; competition with immobilised ligand; 1 µM).
The remaining binding of C[C@H](c1cccc(C#N)c1)n1cc(Cl)cc(C(N)=O)c1=N is reported as 100% (cell-free assay; competition with immobilised ligand; 1 µM).
The remaining binding of O=C(c1ccc(Nc2ncc(Cl)c(-c3ccc(Cl)s3)n2)cc1)N1CCC(N2CCCC2)CC1 is reported as 100% (binding; competition with immobilised ligand; 1 µM).
CO[C@@H](C)c1c(Nc2ccc([C@@H](N(C)C(=O)C3CCS(=O)(=O)CC3)C(F)(F)F)cc2)cnc2cc(Cl)nn12 gave a remaining binding of 95% (cell-free assay; competition with immobilised ligand; 1 µM).
With N[C@@H]1CCN(c2nccc(-c3cnn4ncccc34)n2)C1 the remaining binding was 100% (binding; 1 µM).
For CSc1cccnc1N1CCN(Cc2nc3ccccc3[nH]2)CC1, the remaining binding was 96% (cell-free assay; competition with immobilised ligand; 1 µM).
For O=C(NCCCN1CCOCC1)c1ccc(Nc2nccc(-c3cc4ccccc4s3)n2)cc1, the remaining binding was 100% (binding; competition with immobilised ligand; 1 µM).
The remaining binding of CN([C@@H]1CCc2c(CC(=O)O)c3ccccc3n2C1)S(=O)(=O)c1ccc(F)cc1 is reported as 100% (cell-free assay; competition with immobilised ligand; 1 µM).
The remaining binding of C=CC(=O)N1CCC(C(=O)NCC(=O)N2CCN(c3nc(-c4cnc(N)nc4C(F)F)nc(N4CCOCC4)n3)CC2)CC1 is reported as 82% (binding; competition with immobilised ligand; 1 µM).
F[C@@H]1CCN(c2nccc(-c3cnn4ncccc34)n2)C1 has a remaining binding of 100% (binding; 1 µM).
The remaining binding of CCC(=O)N[C@@H]1CC[C@H](C(=O)N(C)c2ccc(-c3nc4ccccc4o3)cc2)C1 is reported as 100% (cell-free assay; competition with immobilised ligand; 1 µM).
For C[C@@H](c1ccc(-n2cnc3c(N)ncnc32)cc1)N1CCc2nn(C)c(Cc3ccccc3)c2C1=O, the remaining binding was 100% (binding; competition with immobilised ligand; 0.1 µM).
Cc1cnc(Nc2ccc(C(=O)N3CCC(N4CCCC4)CC3)cc2)nc1-c1cc2ccccc2s1 has a remaining binding of 100% (binding; competition with immobilised ligand; 1 µM).
The remaining binding of Cc1c(NC(=O)c2cc(C(N)=O)nc3cc(F)ccc23)c(C(F)(F)F)nn1Cc1ccc(C(C)(C)C)cc1 is reported as 100% (cell-free assay; competition with immobilised ligand; 1 µM).
For Cc1cnn2ncc(-c3ccnc(N(C)C)n3)c2c1, the remaining binding was 84% (binding; 1 µM).
For C[C@@H]1CN(c2ccc3ncc(-c4ccc5[nH]nc(C6CC6)c5c4)n3n2)C[C@H](C)O1, the remaining binding was 92% (binding; competition with immobilised ligand; 50 nM).
The remaining binding of CCN1CCN(Cc2ccc(C(=O)Nc3ccc(C)c(Oc4ccc5c(c4)CC(=O)N5)c3)cc2C(F)(F)F)CC1 is reported as 97% (binding; competition with immobilised ligand; 1 µM).
CN(C)c1ncc(F)c(-c2cnn3ncccc23)n1 has a remaining binding of 95% (binding; 1 µM).
For O=C(Nc1c[nH]nc1C(=O)NC1CCNCC1)c1cc(F)cc(F)c1, the remaining binding was 96% (binding; competition with immobilised ligand; 1 µM).
For CN(C)CC#Cc1ccc(OCCCc2sc(N3CCc4cccc(C(=O)Nc5nc6ccccc6s5)c4C3)nc2C(=O)O)c(F)c1, the remaining binding was 100% (cell-free assay; competition with immobilised ligand; 1 µM).
The remaining binding of CN(C)c1nccc(-c2cnn3ncccc23)n1 is reported as 78% (binding; 1 µM).
COc1cnc(Nc2cccc(S(N)(=O)=O)c2)nc1N1CCN(c2ccccc2)C(=O)C1 has a remaining binding of 100% (binding; competition with immobilised ligand; 1 µM).
